Only some compounds are listed: those with a hit (about 6.4% of all), similar ones and a draw of the others.
E coli WT exp – blocks growth of wild type E. coli BW25113; AID 710; growth inhibition, % at 100 µM; 98,000 compounds, 0.15% hits; OD600 absorbance;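 active = growth inhibition above about 50% at one test dose, limit read from the data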;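 also: growth measured after 20 h incubation at 37 °C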
H69AR inhibit – blocks growth of human H69AR lung tumor cells; H69AR lung tumor viability, ATP luminescence, 72 h; hits give low values; viability, % at 10 µM; 85,000 compounds, 6% hits; AID 598;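 active = viability at or below 40%; inactive = viability above 40%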;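 also: multidrug resistant small cell line overexpressing MRP-1 efflux transporter; 100% = mean luminescence of untreated control wells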
Jurkat tox 60K – reduces viability or proliferation of Jurkat cells; 56,000 compounds, 1.2% hits; Jurkat E6.1 viability, ATP luminescence, 48 h; AID 463; inhibition, % at 4 µM;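 active = inhibition above the mean inhibition of all tested compounds plus 3 SD, cut at about 28% in these data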
HUVEC inhibit – human endothelial cell proliferation inhibition; viability, % at 10 µM (by protocol); HUVEC proliferation, CellTiter-Glo luminescence, 72 h; hits give low values; 86,000 compounds, 1.1% hits;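 active = viability at or below 30%; inactive = viability above 30%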;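 also: 100% = median luminescence of DMSO-only cell control wells on each plate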
Fibroblast inh – blocks proliferation of human lung fibroblasts; LL 47 human lung fibroblast viability, ATP luminescence; hits give low values; viability, % at 10 µM; 85,000 compounds, 1.1% hits; AID 719;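 active = viability at or below 50% in the single dose screen; inactive = viability above 50%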;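 also: compound exposure lasted 72 h before the ATP readout; 100% = median luminescence of untreated cell-only wells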
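Signal: luminescent ATP detection, CellTiter-Glo; assay system: LL 47 human lung fibroblasts; input: 1,150 cells/well; incubation: overnight cell rest, 72 h compound treatment at 37 °C; measure: % viability versus median cells-only luminescence; medium: IMEM growth medium with 15% fetal bovine serum; dosing: compound addition at 0.1% DMSO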
Ecoli tolC – blocks growth of E. coli BW25113 tolC mutant. OD615. growth inhibition, % at 10 µM (by protocol). 65,000 compounds, 2.2% hits. AID 573;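 active = growth inhibition at or above a cutoff equal to the mean over every tested compound plus 3 SD, cut at about 60% in these data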;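 also: growth measured after 20 h incubation at 37 °C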
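test system = E. coli BW25113 ΔtolC::kan bacteria | medium = LB with kanamycin 50 µg/mL | signal = OD at 615 nm | schedule = 37 °C, 20 h exposure | evaluation = % inhibition of E. coli growth | compound dosing = one dose of 10 µM final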
Starred values were filed as active, the others as inactive; x = no result given.

SMILES | E coli WT exp | H69AR inhibit | Jurkat tox 60K | HUVEC inhibit | Fibroblast inh | Ecoli tolC
CN(Cc1ccccc1)Cc1nc2c([nH]1)c(=O)n(C)c(=O)n2C | -5 | 92 | x | 99 | 98 | -5
Cc1ccc(-c2nc3cc(NS(=O)(=O)c4ccc(C)cc4)ccc3o2)cc1 | -13 | 89 | x | 77 | 102 | x
CC(=O)Nc1ccc(SCC(=O)N(CCC#N)c2ccc(C)cc2)cc1 | 9 | 33* | 9 | 99 | 109 | 1
O=c1c2[nH]c3ccc(F)cc3c2ncn1CCCn1ccnc1 | 1 | 70 | 33* | 82 | 90 | 43
CC(C)(C)NC(=O)NC(=O)CN1CCN(c2ncc(C(F)(F)F)cc2Cl)CC1 | 1 | 61 | x | 93 | 98 | x
Cc1cc(C)c(S(=O)(=O)c2ccccc2C)c(OCC(C)(C)C)n1 | -2 | x | x | x | x | x
Cc1ccc2nc(SCC(=O)Nc3cc(C(F)(F)F)ccc3N3CCOCC3)[nH]c2c1 | -3 | 12* | x | 29* | 40* | x
Cc1noc(C)c1S(=O)(=O)N1CCC(C(=O)N2CCN(c3ccc(Cl)cc3)CC2)CC1 | -3 | 70 | x | 90 | 93 | 1
COc1cccc(-c2nnc(NC(=O)c3cccc(F)c3)o2)c1 | x | x | 3 | x | x | 100*
O=C(Nc1nnc(-c2ccc(Cl)cc2)o1)c1nc2ccccc2s1 | 3 | 17* | x | 38 | 95 | x
N#Cc1nc(Cc2ccccc2)oc1NCc1ccccc1Cl | 30 | 89 | 2 | 110 | 97 | 93*
O=C1CCn2nc(-c3ccc(Cl)cc3)cc2N1 | 4 | 95 | 6 | 17* | 104 | -6
CCCCCc1ccc(S(=O)(=O)NCCc2ccncc2)cc1 | 8 | 94 | x | 82 | 95 | x
CC(=O)Nc1nonc1NC(=O)c1ccc(C(C)(C)C)cc1 | 6 | 84 | x | 95 | 97 | x
CCNc1nnc(-c2ccc(C)cc2)o1 | 14 | 95 | 0 | 106 | 103 | 4
COc1cccc(-n2c(SCC(=O)N3CCCC3)nc3c([nH]c4ccccc43)c2=O)c1 | x | 43 | 3 | 85 | 98 | -4
C#CCn1c(S(=O)(=O)Cc2ccc(F)cc2)nc(-c2ccccc2)c1-c1ccccc1 | -26 | x | x | x | x | x
O=C(CSc1nnc2sc3ccccc3n12)NCc1ccc2c(c1)OCO2 | x | x | 2 | x | x | 2
CC(=O)c1cn(CC(=O)Nc2ccccc2)c2ccccc12 | 8 | 103 | 37* | 105 | 92 | 24
O=C(Nc1nc2ccccc2s1)c1cc2c(s1)-c1ccccc1OC2 | -4 | 18* | x | 45 | 30* | x
OC(CN1CCN(c2ccccn2)CC1)Cn1c2ccccc2c2ccccc21 (stereo not drawn) | -2 | 99 | 4 | 99 | 97 | 7
CCCCN(CC)C(=O)CSc1nc2ccccc2c(=O)n1CC1COc2ccccc2O1 (stereo not drawn) | -3 | 61 | x | 90 | 89 | x
COc1cccc(-n2nnnc2SCC(=O)N2CCCc3ccccc32)c1 | -13 | 69 | 10 | 102 | 96 | 24
Cc1ccc(C)c(N2CCN(C(=O)c3ccc(NS(=O)(=O)c4c(C)noc4C)cc3)CC2)c1 | -18 | x | 8 | x | x | 80*
CC(C)c1ccc(NC(=O)N2CCC(c3nc4ccccc4o3)CC2)cc1 | -8 | 78 | 8 | 87 | 91 | 28
SMILES | E coli WT exp | H69AR inhibit | Jurkat tox 60K | HUVEC inhibit | Fibroblast inh | Ecoli tolC
COc1cc(C(=O)N2c3ccccc3CC2C)cc(OC)c1OC (stereo not drawn) | 5 | 38* | 0 | 93 | 95 | 4
COc1cc(CSc2nnnn2-c2ccc(C)cc2)cc(OC)c1OC | -10 | 60 | 89* | 85 | 86 | 42
O=C(Oc1cccc2cccnc12)c1cccs1 | 13 | 1.6* | -3 | 52 | 3.4* | -4
O=C(Nc1ccc2oc(-c3ccccc3)nc2c1)c1ccncc1 | -8 | 95 | 8 | 115 | 101 | -5
Cn1c(Cc2csc(N)n2)nnc1SCC(=O)NCc1ccccc1 | 1 | 74 | -6 | 96 | 94 | 3
COc1ccc(NC(=O)CSc2nnc(-c3cccs3)n2-c2ccccc2)cc1 | -7 | 46 | -2 | 21* | 39* | -2
CC(=O)c1cc(F)c(N2CCN(C(=O)COc3ccc(F)cc3)CC2)cc1C | x | 80 | x | 97 | 97 | x
O=C(Nc1ccc(Br)cn1)C1CCCN1S(=O)(=O)c1ccccc1 (stereo not drawn) | 0 | 89 | x | 102 | 91 | x
COc1ccc2[nH]c(=O)c(CN(CCc3ccccc3)Cc3nnnn3CC3CCCO3)cc2c1 (stereo not drawn) | 3 | 27* | -3 | 83 | 93 | 19
O=C(Nc1ccc2c(c1)CCC2)C1CCN(c2c3c(nc4ncnn24)CCC3)CC1 | 4 | 32* | 44* | 77 | 78 | 12
CC1Cc2cc(-c3csc(NC(=O)Cc4cccs4)n3)ccc2N1S(C)(=O)=O (stereo not drawn) | -13 | 75 | 74* | 67 | 79 | 63*
Cc1nnc(SCC(=O)NCc2cccs2)n1-c1ccccc1 | 1 | 107 | -7 | 110 | 128 | -4
COc1cc(NC(=O)c2cc(CC(C)C)on2)c(OC)cc1Cl | -2 | 86 | -4 | 96 | 88 | 68*
O=C(CCCc1nc(-c2ccccc2Cl)no1)NCc1cccnc1 | -1 | 39* | -9 | 95 | 99 | -5
COC(=O)c1ccc(S(=O)(=O)N(Cc2cc3cc4c(cc3[nH]c2=O)OCO4)C2CCCCC2)cc1 | x | 39* | -5 | 94 | 107 | -16
N/C(Cc1cccs1)=N\OC(=O)COc1ccc(Cl)cc1Cl | 1 | 89 | x | 97 | 98 | x
O=C(/C=C/c1ccccc1Cl)c1cccnc1 | 5 | 1.2* | x | 21* | 76 | x
O=C1Nc2ccccc2C(O)(C(=O)NCc2ccc3c(c2)OCO3)N1c1ccc(Cl)c(Cl)c1 (stereo not drawn) | -3 | 95 | x | 85 | 95 | x
CCOc1ccc(-c2nnn(CC#N)n2)cc1OC | x | 44 | x | 96 | 95 | x
CC1CCCCN1S(=O)(=O)c1ccc(C(=O)Nc2nnc(-c3ccccc3Cl)o2)cc1 (stereo not drawn) | 4 | 52 | 2 | 3.7* | 64 | 100*
Nn1c(SCC(=O)N2CCOCC2)nnc1-c1ccccc1Cl | 3 | 90 | x | 95 | 98 | x
CCn1c(SCC(=O)OC2CCCCC2)nc2ccccc2c1=O | 12 | 87 | 7 | 94 | 98 | 72*
COc1ccc(Cl)cc1NC(=O)CN1C(=O)CCS(=O)(=O)c2ccccc21 | -10 | 29* | x | 101 | 101 | -17
Cc1noc(C)c1S(=O)(=O)N1CCC(C(=O)N2CCN(c3ccccc3Cl)CC2)CC1 | -2 | 8.4* | x | 98 | 102 | 1
Cc1onc(-c2ccccc2)c1C(=O)Nc1nnc(COc2ccc(Cl)cc2)s1 | -6 | 88 | 6 | 74 | 94 | 80*
O=C(Cn1c2c(c(-c3ccccc3)cc1=O)CCCC2)N1CCCCCC1 | x | 63 | 4 | 78 | 93 | 100*
Cn1c(SC2CCCCC2=O)nnc1-c1ccncc1 (stereo not drawn) | -5 | 86 | x | 83 | 94 | x
